Assay results: article PMC8830944 (Molecular Diversity, 2022)
Converted amounts (≈) assume the structure as drawn.

What was measured:
PAMPA = format: in vitro ADME; details: for Papp at 5 h, 500 µM: pH 7.4
C. tropicalis = assay: Antifungal MIC, liquid growth inhibition; format: cell-based; details: Candida tropicalis, 24 h, read-out: Antifungal activity, MIC90
Procedure, shortened: (§1)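 Clinical isolates from patient specimens, one isolate per patient. Yeasts were grown in YPD at 37 °C for 16 h with 150 rpm shaking, then subcultured to OD 0.3. Inoculum was set to 0.5 McFarland and diluted 1:500 in RPMI 1640 […]. CLSI broth microdilution used final compound concentrations of 256–0.125 µg/mL. MIC90 is the concentration inhibiting 90% of the strains tested per species.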

C. neoformans = assay: Antifungal MIC, liquid growth inhibition; format: cell-based; details: Cryptococcus neoformans, 24 h, read-out: Antifungal activity, MIC90
Procedure, shortened: as §1

C. albicans = assay: Antifungal MIC, liquid growth inhibition; format: cell-based; details: Candida albicans, 24 h, read-out: Antifungal activity, MIC90
Procedure, shortened: as §1

Row | Structure (SMILES) | Papp at 5 h, 500 µM (PAMPA) [×10⁻⁶ cm/s] | Membrane retention (PAMPA; phosphatidylcholine in dodecane, pH 7.4, 5 h, r.t.) [%] | MIC90 (C. tropicalis) [µg/mL] | MIC90 (C. neoformans) [µg/mL] | MIC90 (C. albicans) [µg/mL]
1 | Cn1c(=O)c2c(ncn2C)n(C)c1=O [Caffeine] | 1.84 | 3.2 |  |  | 
2 | O=C(N[C@H](CO)[C@H](O)c1ccc([N+](=O)[O-])cc1)C(Cl)Cl [Chloramphenicol] | 0.3 |  |  |  | 
3 | OC(Cn1cncn1)(Cn1cncn1)c1ccc(F)cc1F [F, Fluconazole] |  |  | 2 (≈ 6.53 µM) | 2 (≈ 6.53 µM) | 2 (≈ 6.53 µM)
